Reference: ChEMBL document CHEMBL1129331, “Synthesis and physicochemical, biological, and pharmacological properties of new bile acids amidated with cyclic amino acids” (J Med Chem, 1996)
≈ marks a conversion by molar mass, not a printed value.

Tests used:
Rattus norvegicus [1] = assay: Secretion of phospholipid in Bile Fistula rats after the iv administration of compound, expressed as the residual secretion rate i; format: ADME, organism-based; conditions: in vivo
In short: (§1)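 Male Sprague-Dawley rats (300-330 g), urethane-anesthetized, bile duct cannulated. After 1 h baseline, sodium salt infused via femoral vein at 10 μmol/min/kg for 1 h; bile collected at 15-min intervals for 3 h. Flow measured gravimetrically; bile acids, cholesterol and phospholipid measured enzymatically. Smax and Tmax read from secretion-time plots; Rs is the rate at hour 3. Mean ± SD, n=6.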

Rattus norvegicus [2] = assay: Secretion of Bile in Bile Fistula rats after the iv administration of compound, expressed as the residual secretion rate i; format: ADME, organism-based; conditions: in vivo; in short: as §1
cholylglycine hydrolase = assay: The compound was incubated with cholylglycine hydrolase and tested for determining the stability towards C-24 Deamination; format: ADME; conditions: cholylglycine hydrolase
Rattus norvegicus [3] = assay: Alkaline phosphatase in Bile Fistula rats after iv coinfusion of TCDCA and compound.; format: ADME, organism-based; conditions: in vivo
In short: (§2)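 Bile fistula Sprague-Dawley rats (200-250 g). TCDCA and test bile acid given as sodium salts, coinfused via jugular vein, each at 8 μmol/min/kg for 1 h. Bile collected at 30-min intervals for 3 h. Calcium, ALP and LDH in bile measured enzymatically; bile acid composition by HPLC (65% methanol, 15 mM ammonium acetate, pH 5.4). Mean ± SD.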

[4] = (§3) The compound was incubated with human stools and tested for determining the stability towards 7-dehydroxylation; format: ADME, organism-based
In short: (§4)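 Homogenized fresh human stool (500 mg) in 5 mL chopped meat-glucose medium; bile acid added at 0.05 mM final; 37 °C. Sampled at 0–72 h and stopped with 30% KOH. Bile acids recovered by C-18 solid-phase extraction, then analyzed by TLC and by HPLC with 75% methanol/15 mM ammonium acetate, pH 5.4.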

[5] = Water solubility was determined; format: ADME; conditions: read-out: WS
In short: (§5)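 Protonated form; measured on saturated solutions at pH 1.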

Rattus norvegicus [6] = assay: Secretion of phospholipid in Bile Fistula rats after the iv administration of compound, expressed as the maximum secretion rate i; format: ADME, organism-based; conditions: in vivo; in short: as §1
Rattus norvegicus [7] = assay: Lactate dehydrogenase in Bile Fistula rats after iv coinfusion of TCDCA and compound.; format: ADME, organism-based; conditions: in vivo; in short: as §2
Rattus norvegicus [8] = assay: Secretion of Bile acids in Bile Fistula rats after the iv administration of compound, expressed as the residual secretion rate; format: ADME, organism-based; conditions: in vivo; in short: as §1
Rattus norvegicus [9] = assay: Secretion of Bile acids in Bile Fistula rats after the iv administration of compound, expressed as the maximum secretion rate i; format: ADME, organism-based; conditions: in vivo; in short: as §1
Rattus norvegicus [10] = assay: Secretion of cholesterol in Bile Fistula rats after the iv administration of compound, expressed as the residual secretion rate; format: ADME, organism-based; conditions: in vivo; in short: as §1
Rattus norvegicus [11] = assay: Calcium output in Bile Fistula rats after iv coinfusion of TCDCA and compound.; format: ADME, organism-based; conditions: in vivo; in short: as §2
Rattus norvegicus [12] = assay: Maximum biliary secretion rate of bile acids after iv coinfusion in Bile fistula rats.; format: ADME, organism-based; conditions: in vivo; in short: as §2
[13] = (§6) Partition coefficient (logP); format: physicochemical; conditions: octanol/water
In short: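 Octanol/water partition coefficient of the protonated species, calculated rather than measured.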

Rattus norvegicus [14] = assay: Secretion of Bile in Bile Fistula rats after the iv administration of compound, expressed as the maximum secretion rate; format: ADME, organism-based; conditions: in vivo; in short: as §1
Rattus norvegicus [15] = assay: Bile flow in Bile Fistula rats after iv coinfusion of TCDCA and compound.; format: ADME, organism-based; conditions: in vivo; in short: as §2
[16] = Critical Micellar concentration was determined; format: ADME
In short: (§7)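 Measured in water from surface tension, using the maximum bubble-pressure method.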

[17] = Relative lipophilicity was determined; format: physicochemical; conditions: C-18 reverse phase HPLC
In short: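 C-18 reverse-phase HPLC run isocratically at 0.9 mL/min. Mobile phase 65% (v/v) aqueous methanol with 2 mM ammonium acetate, pH 7, so that all bile acids are fully ionized.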

Rattus norvegicus [18] = assay: Maximum biliary secretion rate of TCDCA after iv coinfusion in Bile fistula rats.; format: ADME, organism-based; conditions: in vivo; in short: as §2
Rattus norvegicus [19] = assay: Secretion of cholesterol in Bile Fistula rats after the iv administration of compound, expressed as the maximum secretion rate i; format: ADME, organism-based; conditions: in vivo; in short: as §1
[20] = Critical micellar pH was determined
In short: (§8)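 20 mL of 50 mM bile salt solution titrated with 0.1 M HCl. CMpH is taken as the pH at which precipitate of the protonated form is first seen by turbidity at 500 nm. Confirmed by back-titration with 0.1 M NaOH until the suspension clears.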

[21] = Acidity constant was determined; format: ADME
Rattus norvegicus [22] = assay: Secretion of phospholipid in Bile Fistula rats after the iv administration of compound, expressed as the maximum secretion rate; format: ADME, organism-based; conditions: in vivo
In short: (§9)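 Anaesthetised (ethyl carbamate) male Sprague-Dawley rats, 300-330 g, bile duct cannulated; after 1 h baseline, bile acid sodium salts infused via femoral vein at 10 μmol/min/kg for 1 h. Bile collected 3 h at 15 min intervals; flow gravimetric; BA, cholesterol, phospholipid by enzymatic assays. Smax, Tmax from secretion-vs-time plots; Rs = rate at third hour. n=6, mean ± SD.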

Rattus norvegicus [23] = assay: Secretion of Bile in Bile Fistula rats after the iv administration of compound, expressed as the residual secretion rate; format: ADME, organism-based; conditions: in vivo; in short: as §9
[24] = as §3; format: ADME, organism-based; remark: listed apart in the source
In short: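 Homogenised fresh human stool (500 mg) in 5 mL chopped meat-glucose medium with bile acid at 0.05 mM final, incubated at 37 °C; stopped with 30% KOH at 0, 4, 8, 16, 20, 24 and 72 h. Supernatant extracted on C-18 solid phase, analysed by TLC and HPLC (aqueous methanol 75%, 15 mM ammonium acetate, apparent pH 5.4).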

Rattus norvegicus [25] = assay: Secretion of Bile acids in Bile Fistula rats after the iv administration of compound, expressed as the maximum secretion rate; format: ADME, organism-based; conditions: in vivo; in short: as §9
Rattus norvegicus [26] = assay: Secretion of phospholipid in Bile Fistula rats after the iv administration of compound, expressed as the residual secretion rate; format: ADME, organism-based; conditions: in vivo; in short: as §9
Rattus norvegicus [27] = assay: Maximum biliary secretion rate of bile acids after iv confusion in Bile fistula rats.; format: ADME, organism-based; conditions: in vivo
[28] = as §6; format: physicochemical; conditions: octanol/water; remark: listed apart in the source
Rattus norvegicus [29] = assay: Maximum biliary secretion rate of TCDCA after iv confusion in Bile fistula rats.; format: ADME, organism-based; conditions: in vivo
[30] = Critical Micellar concentration of the compound. was determined; format: ADME; in short: as §7
[31] = Acidity constant of the compound. was determined; format: ADME
[32] = Water solubility of the compound. was determined; format: ADME; conditions: read-out: S; in short: as §5
[33] = Critical micellar pH of the compound. was determined; in short: as §8
[34] = The compound was incubated with human stools and tested for determining the stability towards C-24 Deamination; format: ADME, organism-based; conditions: in the assay text read “7-dehydroxylation” for “C-24 Deamination”; in short: as §4

Structure (SMILES)	Rs (Rattus norvegicus [1])	Rs (Rattus norvegicus [2])	half-life (cholylglycine hydrolase)	[ALP]max (Rattus norvegicus [3])	solubility [5]	Smax (Rattus norvegicus [6])	[LDH]max (Rattus norvegicus [7])	Rs (Rattus norvegicus [8])	Smax (Rattus norvegicus [9])	Rs (Rattus norvegicus [10])	Smax (Rattus norvegicus [11])	Smax (Rattus norvegicus [12])	logP [13]	Smax (Rattus norvegicus [14])	Smax (Rattus norvegicus [15])	CMC [16]	rK [17]	Smax (Rattus norvegicus [18])	Smax (Rattus norvegicus [19])	CMpH [20]	further results
CC(CCC(=O)N1C[C@@H](O)C[C@@H]1C(=O)O)C1CC[C@H]2[C@@H]3[C@@H](O)CC4C[C@H](O)CC[C@]4(C)[C@H]3CC[C@]12C (stereo partly specified)	0.12 µM/min/kg	2.76 mL/h/kg	> 72 h	31 IU/L	250 µM (≈ 126 µg/mL)	0.25 µM/min/kg	10 UI l-1	0.9 µM/min/kg	6.3 µM/min/kg	31 nM/min/kg	0.37 µM/min/kg	3.27 µM/min/kg	3.59	5.82 mL/h/kg	5.4 mL/h/kg	10 mM	0.6	4.98 µM/min/kg	68 nM/min/kg	4.7	half-life [4]: > 72 h; pKa [21]: 3.1
CC(CCC(=O)NCC(=O)O)C1CC[C@H]2[C@@H]3C[C@H](O)C4C[C@H](O)CCC4(C)[C@H]3CCC12C (stereo partly specified)	–	–	5 h	–	–	–	–	–	–	–	–	–	–	–	–	–	–	–	–	–	–
C[C@H](CCC(=O)O)[C@H]1CC[C@H]2[C@@H]3[C@@H](O)C[C@@H]4C[C@H](O)CC[C@]4(C)[C@H]3CC[C@]12C [URSODIOL]	–	–	–	217 IU/L	8 µM (≈ 3.14 µg/mL)	–	115 UI l-1	0.0008 µM/min/g	–	24 nM/min/kg	0.00018 µM/min/g	–	–	6.96 mL/h/kg	4.32 mL/h/kg	–	1	–	55 nM/min/kg	8.4	Smax (Rattus norvegicus [22]): 0.00026 µM/min/g; Rs (Rattus norvegicus [23]): 2.82 mL/h/kg; half-life [24]: 2 h; Smax (Rattus norvegicus [25]): 0.0042 µM/min/g; Rs (Rattus norvegicus [26]): 0.00012 µM/min/g; Smax (Rattus norvegicus [27]): 1.72 µM/min/kg; logP [28]: 5.69; Smax (Rattus norvegicus [29]): 1.56 µM/min/kg; CMC [30]: 26 mM
C[C@H](CCC(=O)O)[C@H]1CC[C@H]2[C@@H]3C[C@H](O)[C@@H]4C[C@H](O)CC[C@]4(C)[C@H]3CC[C@]12C [HYODEOXYCHOLIC_ACID]	–	–	–	–	–	–	–	–	–	–	–	–	4.27	–	–	–	0.89	–	–	–	pKa [31]: 5; solubility [32]: 15 µM (≈ 5.89 µg/mL); CMC [30]: 14 mM; CMpH [33]: 8.1
CC(CCC(=O)N1CCC[C@@H]1C(=O)O)C1CC[C@H]2[C@@H]3C[C@H](O)C4C[C@H](O)CC[C@]4(C)[C@H]3CC[C@]12C (stereo partly specified)	0.21 µM/min/kg	2.82 mL/h/kg	> 72 h	57 IU/L	52 µM (≈ 25.5 µg/mL)	0.34 µM/min/kg	95 UI l-1	1.4 µM/min/kg	5.7 µM/min/kg	46 nM/min/kg	0.42 µM/min/kg	3.02 µM/min/kg	4.41	4.02 mL/h/kg	4.98 mL/h/kg	25 mM	0.94	3.88 µM/min/kg	60 nM/min/kg	6.6	half-life [34]: > 72 h; pKa [21]: 3.9
